Measurements reported in ChEMBL document CHEMBL3808393, “Discovery of Potent and Selective Agonists of δ Opioid Receptor by Revisiting the "Message-Address" Concept” (ACS Med Chem Lett, 2016).

What was measured:
[1] = molecular target: T1, Kappa-type opioid receptor (Homo sapiens, UniProt P41145); test: Agonist activity at human KOR expressed in CHO cell membranes after 60 mins by [35S]GTP-gamma-S binding assay
Summary of the method: (§1)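 Receptor activation by standard [35S]GTP-γ-S binding. Each compound was assayed three times and reported as mean ± SEM.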

[2] = molecular target: T2, Delta-type opioid receptor (Homo sapiens, UniProt P41143); test: Displacement of [3H]DPDPE from human DOR expressed in CHO cell membranes at 1 uM after 60 mins
Summary of the method: (§2)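 Competitive radioligand inhibition binding. […] DOR used [3H]DPDPE on membranes of CHO cells expressing human DOR. KOR used [3H]U69593 on CHO cells expressing human KOR. […] Each compound was run three times, mean ± SEM.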

[3] = molecular target: T3, Mu-type opioid receptor (Homo sapiens, UniProt P35372); test: Displacement of [3H]DAMGO from human MOR expressed in CHO cell membranes at 1 uM after 60 mins
[4] = molecular target: T1, Kappa-type opioid receptor; test: Displacement of [3H]U69593 from human KOR expressed in CHO cell membranes after 60 mins
[5] = molecular target: T2, Delta-type opioid receptor; test: Displacement of [3H]DPDPE from human DOR expressed in CHO cell membranes after 60 mins
[6] = molecular target: T3, Mu-type opioid receptor; test: Displacement of [3H]DAMGO from human MOR expressed in CHO cell membranes after 60 mins
[7] = molecular target: T2, Delta-type opioid receptor; test: Agonist activity at human DOR expressed in CHO cell membranes after 60 mins by [35S]GTP-gamma-S binding assay; summary of the method: as §1
[8] = molecular target: T1, Kappa-type opioid receptor; test: Displacement of [3H]U69593 from human KOR expressed in CHO cell membranes at 1 uM after 60 mins; summary of the method: as §2
[9] = molecular target: T3, Mu-type opioid receptor; test: Agonist activity at human MOR expressed in CHO cell membranes after 60 mins by [35S]GTP-gamma-S binding assay
Summary of the method: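 [35S]GTP-γ-S binding read-out of G-protein activation. Each compound assayed three times, with values given as mean ± standard error of the mean.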

T3 sequence (P35372 whole entry): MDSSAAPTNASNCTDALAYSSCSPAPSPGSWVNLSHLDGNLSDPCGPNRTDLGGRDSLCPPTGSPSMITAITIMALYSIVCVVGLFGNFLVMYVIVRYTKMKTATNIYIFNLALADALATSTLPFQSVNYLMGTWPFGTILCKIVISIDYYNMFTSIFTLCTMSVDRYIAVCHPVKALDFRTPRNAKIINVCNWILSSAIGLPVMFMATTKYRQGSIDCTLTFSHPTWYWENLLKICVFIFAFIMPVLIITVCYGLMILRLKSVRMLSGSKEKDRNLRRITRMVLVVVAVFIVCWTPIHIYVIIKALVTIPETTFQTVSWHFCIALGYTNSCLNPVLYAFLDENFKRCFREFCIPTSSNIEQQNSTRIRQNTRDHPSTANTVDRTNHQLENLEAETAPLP
T2 sequence (P41143 whole entry): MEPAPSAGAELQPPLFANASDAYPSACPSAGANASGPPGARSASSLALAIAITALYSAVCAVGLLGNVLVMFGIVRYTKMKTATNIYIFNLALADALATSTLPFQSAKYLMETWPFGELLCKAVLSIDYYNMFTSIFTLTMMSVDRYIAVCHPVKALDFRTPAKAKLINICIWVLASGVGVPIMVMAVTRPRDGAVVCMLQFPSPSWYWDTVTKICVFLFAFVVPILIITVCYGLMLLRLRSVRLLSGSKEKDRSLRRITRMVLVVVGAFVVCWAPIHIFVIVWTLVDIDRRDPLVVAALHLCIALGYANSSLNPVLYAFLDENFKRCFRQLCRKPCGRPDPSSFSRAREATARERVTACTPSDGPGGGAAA
T1 sequence (P41145 whole entry): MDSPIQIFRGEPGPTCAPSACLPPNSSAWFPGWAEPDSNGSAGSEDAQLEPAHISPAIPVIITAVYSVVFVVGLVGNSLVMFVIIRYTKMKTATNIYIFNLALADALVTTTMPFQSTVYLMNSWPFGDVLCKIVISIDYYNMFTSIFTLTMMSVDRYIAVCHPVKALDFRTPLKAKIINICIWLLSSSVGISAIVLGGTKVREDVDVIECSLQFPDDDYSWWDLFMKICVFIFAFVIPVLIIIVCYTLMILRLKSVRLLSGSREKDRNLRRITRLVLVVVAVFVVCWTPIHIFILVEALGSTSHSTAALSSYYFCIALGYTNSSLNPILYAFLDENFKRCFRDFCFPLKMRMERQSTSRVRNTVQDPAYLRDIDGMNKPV

Q: Which results are given for `CN(C)C[C@H]1CCc2cc(-c3ccccc3)ccc2[C@]1(O)c1cccc(O)c1`?
A: EC50 [1]: 0.58 µM; Emax [1]: 187%; inhibition [2]: 22%; inhibition [3]: 20%; Ki [4]: 0.14 µM

Q: For `COc1ccccc1-c1ccc2c(c1)CCC(CN(C)C)C2(O)c1cccc(O)c1` (single isomer, unassigned; (-)) [listing 1 of 2 here], which Ki [5] is on record?
A: Its Ki is 0.0027 µM.

Q: And the Ki [6]?
A: The Ki was greater than 10 µM.

Q: And the EC50 [7]?
A: Its EC50 is 0.0026 µM.

Q: What about the Ki [4] of the same compound?
A: Its Ki is greater than 10 µM.

Q: With `CN(C)C[C@H]1CCc2cc(-c3ccc(Cl)c(Cl)c3)ccc2[C@]1(O)c1cccc(O)c1` as the compound, how does the Ki [5] read?
A: Its Ki is greater than 10 µM.

Q: What about the Ki [6] of the same compound?
A: Its Ki is greater than 10 µM.

Q: And the Ki [4]?
A: The Ki was greater than 10 µM.

Q: `COc1cccc([C@@]2(O)c3ccc(-c4ccccc4OC)cc3CC[C@@H]2CN(C)C)c1` was tested. Which Ki [6] did it give?
A: Its Ki is greater than 10 µM.

Q: What about the inhibition [2] of the same compound?
A: The inhibition was 37.9%.

Q: What about the Ki [4] of the same compound?
A: Its Ki is greater than 10 µM.

Q: Which results are given for `COc1cccc([C@@]2(O)c3ccc(-c4ccccc4)cc3CC[C@@H]2CN(C)C)c1`?
A: Ki [5]: > 10 µM; Ki [6]: > 10 µM; inhibition [8]: 37%

Q: With `COc1ccccc1-c1ccc2c(c1)CC[C@H](CN(C)C)[C@@]2(O)c1cccc(O)c1` as the compound, how does the Ki [5] read?
A: Its Ki is 0.0047 µM.

Q: What about the Ki [6] of the same compound?
A: The Ki was greater than 10 µM.

Q: And the EC50 [7]?
A: The EC50 was 0.0093 µM.

Q: And the Emax [7]?
A: The Emax was 230%.

Q: And the inhibition [8]?
A: The inhibition was 17.7%.

Q: How did the Ki [5] turn out when `COc1ccccc1-c1ccc2c(c1)CCC(CN(C)C)C2(O)c1cccc(O)c1` (single isomer, unassigned; (+)) was run?
A: The Ki was greater than 10 µM.

Q: And the Ki ([6]; cho)?
A: The Ki was greater than 10 µM.

Q: What about the Ki ([4]; cho) of the same compound?
A: Its Ki is greater than 10 µM.

Q: How did the Emax [7] turn out when `COc1ccccc1-c1ccc2c(c1)CCC(CN(C)C)C2(O)c1cccc(O)c1` (single isomer, unassigned; (-)) [listing 2 of 2 here] was run?
A: Its Emax is 205%.

Q: What does the source list for `COc1cccc([C@@]2(O)c3ccc(-c4ccc(Cl)c(Cl)c4)cc3CC[C@@H]2CN(C)C)c1`?
A: Ki [5]: > 10 µM; Ki [6]: > 10 µM; Ki [4]: > 10 µM

Q: With `CN(C)C[C@H]1CCCC[C@]1(O)c1cccc(O)c1` (racemic) [O-DESMETHYL TRAMADOL] as the compound, how does the Ki [5] read?
A: Its Ki is greater than 10 µM.

Q: And the Ki [4]?
A: The Ki was greater than 10 µM.

Q: What about the Emax [9] of the same compound?
A: Its Emax is 220%.

Q: `CN(C)C[C@H]1CCc2cc(-c3ccccc3Cl)ccc2[C@]1(O)c1cccc(O)c1` was tested. Which Ki [5] did it give?
A: The Ki was 0.16 µM.

Q: And the Ki [6]?
A: The Ki was greater than 10 µM.

Q: And the EC50 [7]?
A: Its EC50 is 0.95 µM.

Q: What about the Emax [7] of the same compound?
A: The Emax was 216%.

Q: And the Ki [4]?
A: The Ki was greater than 10 µM.

Q: What does the source list for `COc1cccc([C@@]2(O)c3ccc(-c4ccccc4C)cc3CC[C@@H]2CN(C)C)c1`?
A: Ki [6]: > 10 µM; inhibition [2]: 13%; inhibition [8]: 16.2%

Q: Which results are given for `CN(C)C[C@H]1CCc2cc(-c3ccc(Cl)cc3)ccc2[C@]1(O)c1cccc(O)c1`?
A: Ki [6]: > 10 µM; inhibition [2]: 17%; inhibition [8]: 8.9%

Q: How did the Ki [5] turn out when `COc1cccc(-c2ccc3c(c2)CC[C@H](CN(C)C)[C@@]3(O)c2cccc(OC)c2)c1` was run?
A: Its Ki is greater than 10 µM.

Q: What about the Ki [6] of the same compound?
A: Its Ki is greater than 10 µM.

Q: And the Ki [4]?
A: Its Ki is greater than 10 µM.

Q: How did the Ki [5] turn out when `COc1ccc(-c2ccc3c(c2)CC[C@H](CN(C)C)[C@@]3(O)c2cccc(OC)c2)cc1` was run?
A: Its Ki is greater than 10 µM.

Q: What about the Ki [6] of the same compound?
A: The Ki was greater than 10 µM.

Q: And the Ki [4]?
A: The Ki was greater than 10 µM.

Q: Which Ki [6] does the source give for `COc1ccc(-c2ccc3c(c2)CC[C@H](CN(C)C)[C@@]3(O)c2cccc(O)c2)cc1` here?
A: The Ki was greater than 10 µM.

Q: And the inhibition [2]?
A: The inhibition was 32%.

Q: What about the Ki [4] of the same compound?
A: The Ki was greater than 10 µM.

Q: Which results are given for `COc1cccc([C@@]2(O)CCCC[C@@H]2CN(C)C)c1` (racemic) [(R,R)-TRAMADOL]?
A: Ki [5]: > 10 µM; inhibition [3]: 9.6%; Ki [4]: > 10 µM

Q: Which Ki [5] does the source give for `COc1cccc([C@@]2(O)c3ccc(-c4ccc(C(F)(F)F)cc4)cc3CC[C@@H]2CN(C)C)c1` here?
A: The Ki was greater than 10 µM.

Q: What about the Ki [6] of the same compound?
A: Its Ki is greater than 10 µM.

Q: And the Ki [4]?
A: The Ki was greater than 10 µM.

Q: How did the Ki [5] turn out when `COc1cccc([C@@]2(O)c3ccc(-c4ccc(Cl)cc4)cc3CC[C@@H]2CN(C)C)c1` was run?
A: Its Ki is greater than 10 µM.

Q: What about the Ki [6] of the same compound?
A: The Ki was greater than 10 µM.

Q: What about the Ki [4] of the same compound?
A: Its Ki is greater than 10 µM.

Q: For `CN(C)C[C@H]1CCc2cc(-c3ccc(C(F)(F)F)cc3)ccc2[C@]1(O)c1cccc(O)c1`, which Ki [5] is on record?
A: Its Ki is greater than 10 µM.

Q: And the Ki [6]?
A: Its Ki is greater than 10 µM.

Q: What about the Ki [4] of the same compound?
A: Its Ki is greater than 10 µM.

Q: For `Cc1ccccc1-c1ccc2c(c1)CC[C@H](CN(C)C)[C@@]2(O)c1cccc(O)c1`, which Ki [5] is on record?
A: Its Ki is 0.14 µM.

Q: And the Ki [6]?
A: Its Ki is greater than 10 µM.

Q: And the EC50 [7]?
A: Its EC50 is 0.49 µM.

Q: What about the Emax [7] of the same compound?
A: The Emax was 199%.

Q: And the Ki [4]?
A: The Ki was greater than 10 µM.

Q: With `CN(C)C[C@H]1CCc2cc(-c3ccccc3C(F)(F)F)ccc2[C@]1(O)c1cccc(O)c1` as the compound, how does the Ki [5] read?
A: The Ki was 0.065 µM.

Q: What about the Ki [6] of the same compound?
A: The Ki was greater than 10 µM.

Q: And the EC50 [7]?
A: Its EC50 is 0.9 µM.

Q: And the Emax [7]?
A: Its Emax is 217%.

Q: What about the Ki [4] of the same compound?
A: Its Ki is greater than 10 µM.

Q: Which Ki [6] does the source give for `COc1cccc(-c2ccc3c(c2)CC[C@H](CN(C)C)[C@@]3(O)c2cccc(O)c2)c1` here?
A: The Ki was greater than 10 µM.

Q: And the inhibition [2]?
A: The inhibition was 43%.

Q: What about the inhibition [8] of the same compound?
A: Its inhibition is 15%.

Q: How did the Ki [5] turn out when `CN(C)C[C@H]1CCc2cc(-c3ccccc3F)ccc2[C@]1(O)c1cccc(O)c1` was run?
A: The Ki was 0.72 µM.

Q: And the Ki [6]?
A: The Ki was greater than 10 µM.

Q: What about the EC50 [7] of the same compound?
A: Its EC50 is 1.6 µM.

Q: And the Emax [7]?
A: The Emax was 172%.

Q: And the Ki [4]?
A: The Ki was greater than 10 µM.

Q: For `CN(C)C[C@H]1CCc2cc(-c3ccccc3OC(F)(F)F)ccc2[C@]1(O)c1cccc(O)c1`, which Ki [5] is on record?
A: Its Ki is 0.26 µM.

Q: And the Ki [6]?
A: The Ki was greater than 10 µM.

Q: And the EC50 [7]?
A: Its EC50 is 1 µM.

Q: And the Emax [7]?
A: The Emax was 215%.

Q: And the Ki [4]?
A: The Ki was greater than 10 µM.
